Measured values: ChEMBL document CHEMBL2029325, “Fused piperidines as a novel class of potent and orally available transient receptor potential melastatin type 8 (TRPM8) antagonists” (J Med Chem, 2012)
In brackets after ≈: the same amount, converted by molar mass. Activity calls are given as the source filed them. The calls are words filed in the database; no cut-off is given here.

Legend:
[1] = biological target: Transient receptor potential cation channel subfamily M member 8 (Rattus norvegicus, UniProt Q8R455); experiment: Antagonist activity at rat TRPM8 expressed in CHO cells assessed as inhibition of icilin-induced Ca2+ influx incubated 2.5 mins prior icilin induction by flash luminometry; assay type: functional, cell-based
Chain of Transient receptor potential cation channel subfamily M member 8 (Q8R455 whole entry): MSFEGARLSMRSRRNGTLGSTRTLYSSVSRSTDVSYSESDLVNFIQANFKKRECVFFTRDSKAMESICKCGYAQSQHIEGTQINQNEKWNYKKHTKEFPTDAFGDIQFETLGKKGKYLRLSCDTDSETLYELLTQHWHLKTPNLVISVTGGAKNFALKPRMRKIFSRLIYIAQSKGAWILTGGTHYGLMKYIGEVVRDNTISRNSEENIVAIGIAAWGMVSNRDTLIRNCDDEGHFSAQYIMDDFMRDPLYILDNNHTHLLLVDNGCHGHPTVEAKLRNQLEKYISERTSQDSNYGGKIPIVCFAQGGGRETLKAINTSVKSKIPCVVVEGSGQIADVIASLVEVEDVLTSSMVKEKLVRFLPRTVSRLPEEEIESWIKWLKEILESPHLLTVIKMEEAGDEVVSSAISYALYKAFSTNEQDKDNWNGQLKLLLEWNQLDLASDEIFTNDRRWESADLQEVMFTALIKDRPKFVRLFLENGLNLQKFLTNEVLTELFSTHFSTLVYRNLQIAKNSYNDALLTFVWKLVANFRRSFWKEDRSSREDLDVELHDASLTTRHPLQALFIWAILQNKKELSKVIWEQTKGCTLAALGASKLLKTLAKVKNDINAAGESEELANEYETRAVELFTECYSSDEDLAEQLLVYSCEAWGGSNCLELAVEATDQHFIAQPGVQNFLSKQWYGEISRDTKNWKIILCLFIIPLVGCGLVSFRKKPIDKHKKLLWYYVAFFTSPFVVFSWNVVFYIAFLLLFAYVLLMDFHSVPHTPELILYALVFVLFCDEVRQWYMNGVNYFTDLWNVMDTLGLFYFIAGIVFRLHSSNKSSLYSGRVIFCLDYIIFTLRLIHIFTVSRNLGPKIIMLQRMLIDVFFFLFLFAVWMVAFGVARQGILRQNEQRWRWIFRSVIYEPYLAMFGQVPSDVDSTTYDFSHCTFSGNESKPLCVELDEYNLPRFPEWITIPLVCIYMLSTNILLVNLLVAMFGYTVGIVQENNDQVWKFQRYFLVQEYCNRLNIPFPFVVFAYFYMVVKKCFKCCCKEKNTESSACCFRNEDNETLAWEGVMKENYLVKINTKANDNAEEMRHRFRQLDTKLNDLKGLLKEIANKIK
Summary of the method: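 CHO cells stably expressing rat TRPM8 under a tetracycline-inducible T-REx system, co-transfected with aequorin. Seeded 24 h before assay; expression induced with 0.5 μg/mL tetracycline. Luminescence was read on a CCD-camera luminometer.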

[2] = Intrinsic clearance in CD1 rat liver microsomes at 1 uM after 30 mins; assay type: ADME, Microsome; settings: read-out: CLH
[3] = Volume of distribution at steady state in Sprague-Dawley rat at 2 mg/kg, iv by LC-MS/MS analysis; assay type: ADME, organism-based; set-up: dose 2 mg/kg, route intravenous; settings: in vivo, read-out: Vdss
Summary of the method: (§1)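 Fed male Sprague–Dawley rats, n = 3, given 2 mg/kg iv in DMSO. Measured by LC/MS/MS; noncompartmental analysis; mean(SD).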

[4] = system: Plasma; experiment: Plasma concentration in Sprague-Dawley rat at 30 mg/kg, po; assay type: ADME, organism-based; set-up: dose 30 mg/kg, route oral; settings: in vivo
Summary of the method: (§2)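 Male Sprague–Dawley rats (n = 8 per group) dosed po in 5% Tween 80/Oraplus 90 min before icilin challenge in the wet-dog-shake study. Plasma collected 2 h after oral dosing.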

[5] = system: Rattus norvegicus; experiment: Antinociceptive activity in po dosed Sprague-Dawley rat assessed as inhibition of icilin-induced wet-dog shakes administered 90 mins prior icilin challenge measured for 30 mins; assay type: functional, organism-based
Summary of the method: (§3)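 Male Sprague–Dawley rats (220–300 g, n = 5–13/treatment) were habituated 30 min to the room, then 20 min to an observation cylinder, kept out of sight of other rats. Compound or vehicle (5% Tween 80/Oraplus) given po 90 min before icilin (0.5 mg/kg ip in 100% PEG 400). Wet-dog shakes counted for 30 min afterwards.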

[6] = Oral bioavailability in Sprague-Dawley rat at 10 mg/kg by LC-MS/MS analysis; assay type: ADME, organism-based; settings: in vivo
Summary of the method: (§4)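 Fasted male Sprague–Dawley rats, n = 3, given 10 mg/kg by oral gavage as a suspension in 5% Tween 80/Oraplus. Plasma taken predose and at 0.25, 0.5, 1, 2, 4, 6, 8, 12 and 16 h. Measured by LC/MS/MS; noncompartmental analysis; mean(SD).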

[7] = AUC (infinity) in Sprague-Dawley rat at 2 mg/kg, iv by LC-MS/MS analysis; assay type: ADME, organism-based; set-up: time infinity, dose 2 mg/kg, route intravenous; settings: plasma; summary of the method: as §1
[8] = system: Rattus norvegicus; experiment: Antinociceptive activity in Sprague-Dawley rat assessed as inhibition of icilin-induced wet-dog shakes at 3 mg/kg, po administered 90 mins prior icilin challenge measured for 30 mins; assay type: functional; summary of the method: as §3
[9] = system: Rattus norvegicus; experiment: Antinociceptive activity in Sprague-Dawley rat assessed as inhibition of icilin-induced wet-dog shakes at 30 mg/kg, po administered 90 mins prior icilin challenge measured for 30 mins; assay type: functional; summary of the method: as §3
[10] = Cmax in Sprague-Dawley rat at 10 mg/kg, po by LC-MS/MS analysis; assay type: ADME, organism-based; set-up: dose 10 mg/kg, route oral; settings: in vivo; summary of the method: as §4
[11] = AUC (infinity) in Sprague-Dawley rat at 10 mg/kg, po by LC-MS/MS analysis; assay type: ADME, organism-based; set-up: time infinity, dose 10 mg/kg, route oral; settings: plasma; summary of the method: as §4
[12] = system: Plasma; experiment: Plasma concentration in Sprague-Dawley rat at 100 mg/kg, po; assay type: ADME, organism-based; set-up: dose 100 mg/kg, route oral; settings: in vivo; summary of the method: as §2
[13] = system: Rattus norvegicus; experiment: Antinociceptive activity in Sprague-Dawley rat assessed as inhibition of icilin-induced wet-dog shakes at 100 mg/kg, po administered 90 mins prior icilin challenge measured for 30 mins; assay type: functional, organism-based; set-up: dose 100 mg/kg; summary of the method: as §3

IC50 [1] [nM]	microsomal CLint at 1 µM [2] [µL/min/mg]	SMILES	also measured
6800	–	CC1c2ccsc2CCN1C(=O)Nc1ccccc1 (centres undefined)	–
290	211	O=C(Nc1ccccc1)N1CCc2sccc2C1c1ccc(C(F)(F)F)cc1 (centres undefined)	–
1390	> 399	CCCC1c2ccsc2CCN1C(=O)Nc1ccc(Cl)cc1 (centres undefined)	–
560	> 399	O=C(Nc1ccccc1)N1CCc2sccc2C1c1ccc(Cl)cc1 (centres undefined)	–
780	278	O=C(Nc1cccc(F)c1)N1CCc2sccc2C1c1ccc(C(F)(F)F)cc1 (centres undefined)	–
1830	> 399	O=C(Nc1ccccc1)N1CCc2sccc2C1c1cccc(C(F)(F)F)c1 (centres undefined)	–
1840	> 399	O=C(Nc1ccccc1)N1CCc2sccc2C1c1ccc(F)cc1 (centres undefined)	–
> 20000	> 399	O=C(c1cccc(F)c1)N1CCc2sccc2C1c1ccc(C(F)(F)F)cc1 (centres undefined)	–
140	> 399	O=C(Nc1ccccc1)N1CCc2sccc2C1c1ccccc1Cl (centres undefined)	–
2270	> 399	O=C(Nc1ccccc1)N1CCc2sccc2C1c1ccccc1F (centres undefined)	–
550	> 399	CC(C)NC(=O)N1CCc2sccc2C1c1ccc(C(F)(F)F)cc1 (centres undefined)	–
1630	162	O=C(Nc1ccc(Cl)cc1)N1CCc2sccc2C1c1ccc(C(F)(F)F)cc1 (centres undefined)	–
> 20000	180	O=C(Nc1ccccc1)N1CCc2sccc2C1	–
5570	> 399	O=C(Nc1ccccc1)N1CCc2sccc2C1C1CC1 (centres undefined)	–
510	> 399	O=C(c1ccccc1F)N1CCc2sccc2C1c1ccc(C(F)(F)F)cc1 (centres undefined)	–
340	178	O=C(Nc1ccc(F)cc1)N1CCc2sccc2C1c1ccc(C(F)(F)F)cc1 (centres undefined)	–
293	> 399	CCCC1c2ccsc2CCN1C(=O)Nc1ccccc1 (centres undefined)	–
600	342	O=C(Nc1ccccc1F)N1CCc2sccc2C1c1ccc(C(F)(F)F)cc1 (centres undefined)	–
2320	203	COc1ccc(NC(=O)N2CCc3sccc3C2c2ccc(C(F)(F)F)cc2)cc1 (centres undefined)	–
240	> 399	O=C(Nc1ccccc1)N1CCc2sccc2C1c1ccccc1C(F)(F)F (centres undefined)	–
1320	> 399	O=C(Nc1ccccc1)N1CCc2sccc2C1c1cccc(F)c1 (centres undefined)	–
1690	> 399	O=C(Nc1ccccc1)N1CCc2sccc2C1c1ccccc1 (centres undefined)	–
> 20000	> 399	FC(F)(F)c1ccc(C2c3ccsc3CCN2Cc2ccccc2)cc1 (centres undefined)	–
2890	> 399	O=C(Nc1ccccc1)N1CCc2sccc2C1c1cccc(Cl)c1 (centres undefined)	–

The next lines start with the compound.

SMILES	IC50 [1] [nM]	microsomal CLint at 1 µM [2] [µL/min/mg]	also measured
CC(C)N1CCc2sccc2C1c1ccc(C(F)(F)F)cc1 (centres undefined)	> 20000	< 14	–
O=C(Nc1ccc(F)cc1)N1CCc2cc(F)ccc2C1c1ccc(C(F)(F)F)cc1 (centres undefined)	302	40	–
O=C(Nc1ccc(F)cc1)N1CCCc2ccccc2C1c1ccc(C(F)(F)F)cc1 (centres undefined)	> 20000	146	–
O=C(Nc1ccc(F)cc1)N1CCc2ccsc2C1c1ccc(C(F)(F)F)cc1 (centres undefined)	150	206	–
CC(C)CN1CCc2sccc2C1c1ccc(C(F)(F)F)cc1 (centres undefined)	> 20000	–	–
O=C(Cc1ccc(F)cc1)N1CCc2sccc2C1c1ccc(C(F)(F)F)cc1 (centres undefined)	890	> 399	–
O=C(Nc1ccc(F)cc1)N1CCc2occc2C1c1ccc(C(F)(F)F)cc1 (centres undefined)	260	109	–
O=C(c1ccc(F)cc1)N1CCc2sccc2C1c1ccc(C(F)(F)F)cc1 (centres undefined)	> 20000	248	–
O=C(Nc1ccc(F)cc1)N1CCc2cccc(F)c2C1c1ccc(C(F)(F)F)cc1 (centres undefined)	790	43	–
O=C(Nc1ccc(F)cc1)N1CCc2c(F)cccc2C1c1ccc(C(F)(F)F)cc1 (centres undefined)	100	48	–
O=C(Nc1ccc(F)cc1)N1CCCCC1c1ccc(C(F)(F)F)cc1 (centres undefined)	2660	285	–
O=C(Nc1ccc(F)cc1)N1CCc2scnc2C1c1ccc(C(F)(F)F)cc1 (centres undefined)	93	110	–
O=C(Nc1ccc(F)cc1)N1CCc2nc[nH]c2C1c1ccc(C(F)(F)F)cc1 (centres undefined)	1430	23	–
O=C(N1CCOCC1)N1CCc2sccc2C1c1ccc(C(F)(F)F)cc1 (centres undefined)	> 20000	> 399	–
FC(F)(F)c1ccc(C2NCCc3sccc32)cc1 (centres undefined)	> 20000	> 399	–
O=C(Nc1ccc(F)cc1)N1CCn2cccc2C1c1ccc(C(F)(F)F)cc1 (centres undefined)	180	123	–
O=C(NC1CC1)N1CCc2sccc2C1c1ccc(C(F)(F)F)cc1 (centres undefined)	1210	> 399	–
O=C(Nc1ccc(F)cc1)N1CCc2ccccc2[C@H]1c1ccc(C(F)(F)F)cc1	–	–	Vd [3]: 15.3 L/kg; Cp [4]: 460 ng/mL; EC50 [5]: 0.209 µg/mL (≈ 0.504 µM); inhibition [5]: Dose-dependent effect; bioavailability [6]: 57%; AUC(0-inf) [7]: 763 ng·h/mL; inhibition in vivo at 3 mg/kg [8]: 30%; inhibition in vivo at 30 mg/kg [9]: > 80%; Cmax [10]: 265 ng/mL; AUC(0-inf) [11]: 1750 ng·h/mL
CC(C)C(=O)N1CCc2sccc2C1c1ccc(C(F)(F)F)cc1 (centres undefined)	1260	> 399	–
O=C(Nc1ccc(F)cc1)N1CCc2ccccc2[C@@H]1c1ccc(C(F)(F)F)cc1	–	–	Vd [3]: 15.8 L/kg; Cp [12]: 521 ng/mL; AUC(0-inf) [7]: 347 ng·h/mL; inhibition [13]: inactive
O=C(Nc1ccc(F)cc1)N1Cc2ccccc2C1c1ccc(C(F)(F)F)cc1 (centres undefined)	340	64	–
Cn1cnc2c1CCN(C(=O)Nc1ccc(F)cc1)C2c1ccc(C(F)(F)F)cc1 (centres undefined)	260	36	–
O=C(Nc1ccc(F)cc1)N1CCc2ccoc2C1c1ccc(C(F)(F)F)cc1 (centres undefined)	230	164	–
O=C(Nc1ccc(F)cc1)N1CCc2ccc(F)cc2C1c1ccc(C(F)(F)F)cc1 (centres undefined)	190	34	–
